Data reported in ChEMBL document CHEMBL1132465, “Design and synthesis of thrombin inhibitors: analogues of MD-805 with reduced stereogenicity and improved potency” (J Med Chem, 1999).

Columns and labels:
[1] = The compound was evaluated for the dose to double the control plasma APTT value in the human plasma; type: functional
Outline: (§1)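 Human blood was anticoagulated with one-tenth volume 3.8% trisodium citrate and centrifuged at 1300g for 20 min to give platelet-poor plasma. Plasma was spiked with compound at 0 to about 150 μM. It was activated 5 min at 37 °C with bovine cephalin (ellagic acid) reagent, and clotting was started with 20 mM CaCl2. Clot time was read on a coagulometer. Concentration doubling APTT was read from a concentration–APTT plot.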

[2] = biological target: T1, Prothrombin (Homo sapiens, UniProt P00734); assay: Inhibitory activity against human thrombin
[3] = biological target: Prothrombin (Bos taurus, UniProt P00735); assay: Inhibitory activity against bovine thrombin
[4] = biological target: T1, Prothrombin; assay: The compound was evaluated for the inhibitory activity against human thrombin
Outline: (§2)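 Human thrombin (0.0625 U/mL final) in 0.05 M TRIS-HCl pH 8.4 with S-2238, started by enzyme. Absorbance slope at 405 nm was read over 30 s. A range-finding run at about 0.01–100 μM was followed by substrate at 3.125–100 μM with at least two inhibitor levels plus vehicle. DMSO was below 0.5%. Ki = [i]/(Kp/Km − 1) from double-reciprocal plots.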

[5] = The compound was evaluated for the dose to double the control plasma APTT value in the human plasma.; type: functional; outline: as §1
[6] = biological target: T1, Prothrombin; assay: The compound was evaluated for the inhibitory activity against human thrombin.; outline: as §2

SMILES: CC(=O)NCCC1CCN(C(=O)C(CCCN=C(N)N)NS(=O)(=O)c2cccc3c2NCC(C)(C)C3)CC1 (stereo unspecified)
- IC200 [1]: 2.15 µM
- Ki [2]: 43 nM

SMILES: CC1CNc2c(cccc2S(=O)(=O)NC(CCCN=C(N)N)C(=O)N2CCC[C@@H](CO)C2)C1 (stereo partly specified)
- Ki [3]: 1500 nM

SMILES: CC1CNc2c(cccc2S(=O)(=O)NC(CCCN=C(N)N)C(=O)N2CCC(CCCl)CC2)C1 (stereo unspecified)
- Ki [4]: 11 nM
- IC200 [1]: 2.7 µM
- Ki [3]: 19 nM

SMILES: CC1(C)CNc2c(cccc2S(=O)(=O)NC(CCCN=C(N)N)C(=O)N2CCC(CCF)CC2)C1 (stereo unspecified)
- Ki [2]: 5.7 nM
- IC200 [5]: 2.1 µM

SMILES: CC1CNc2c(cccc2S(=O)(=O)NC(CCCNC(=N)N)C(=O)N2CCC(CO)CC2)C1 (stereo unspecified)
- Ki [3]: 64 nM

SMILES: CC(=O)NCCC1CCN(C(=O)C(CCCN=C(N)N)NS(=O)(=O)c2cccc3c2NCC(C)C3)CC1 (stereo unspecified)
- Ki [4]: 66 nM
- IC200 [5]: 1.8 µM
- Ki [3]: 45 nM

SMILES: CC(C)(c1ccccc1)c1cccc(S(=O)(=O)NC(CCCNC(=N)N)C(=O)N2CCCC[C@H]2CO)c1 (stereo partly specified)
- Ki [3]: 3000 nM

SMILES: CC1CNc2c(cccc2S(=O)(=O)NC(CCCN=C(N)N)C(=O)N2CCC(CCC(=O)O)CC2)C1 (stereo unspecified)
- Ki [3]: 18400 nM

SMILES: CC1CNc2c(cccc2S(=O)(=O)NC(CCCN=C(N)N)C(=O)N2CCC(CCOC(=O)CCC(=O)O)CC2)C1 (stereo unspecified)
- Ki [3]: 34 nM

SMILES: C[C@H]1CNc2c(cccc2S(=O)(=O)NC(CCCNC(=N)N)C(=O)N2CCC(CCO)CC2)C1 (stereo partly specified)
- Ki [3]: 46 nM

SMILES: CCC1CCN(C(=O)C(CCCN=C(N)N)NS(=O)(=O)c2cccc3c2NCC(C)C3)CC1 (stereo unspecified)
- IC200 [1]: 6.27 µM
- Ki [3]: 27 nM

SMILES: CC1(C)CNc2c(cccc2S(=O)(=O)NC(CCCN=C(N)N)C(=O)N2CCC(CC(F)F)CC2)C1 (stereo unspecified)
- Ki [2]: 6 nM
- IC200 [5]: 1.5 µM

SMILES: CC1(C)CNc2c(cc(Cl)cc2S(=O)(=O)NC(CCCN=C(N)N)C(=O)N2CCC(CC(F)F)CC2)C1 (stereo unspecified)
- Ki [2]: 12.1 nM
- IC200 [5]: 6 µM

SMILES: CC1(C)CNc2c(cc(Cl)cc2S(=O)(=O)NC(CCCN=C(N)N)C(=O)N2CCC(CCF)CC2)C1 (stereo unspecified)
- IC200 [1]: 3.25 µM
- Ki [2]: 6.6 nM

SMILES: CC1CNc2c(cccc2S(=O)(=O)NC(CCCN=C(N)N)C(=O)N2CCC(CCC(=O)NCCC(=O)O)CC2)C1 (stereo unspecified)
- Ki [6]: 280 nM
- Ki [3]: 310 nM

SMILES: CC(C)(c1ccccc1)c1cccc(S(=O)(=O)NC(CCCNC(=N)N)C(=O)N2CCc3ccccc3C2)c1 (stereo unspecified)
- Ki [3]: 49 nM

SMILES: CC1CNc2c(cccc2S(=O)(=O)NC(CCCN=C(N)N)C(=O)N2CCCC(O)C2)C1 (stereo unspecified)
- Ki [3]: 360 nM

SMILES: CC1(C)CNc2c(cc(Cl)cc2S(=O)(=O)NC(CCCN=C(N)N)C(=O)N2CCC(CCOC(=O)C(C)(C)C)CC2)C1 (stereo unspecified)
- IC200 [1]: 8.5 µM
- Ki [3]: 56 nM

SMILES: CC1CNc2c(cccc2S(=O)(=O)NC(CCCN=C(N)N)C(=O)N2CCC(CCNC(=O)CCP(=O)(O)O)CC2)C1 (stereo unspecified)
- Ki [3]: 35200 nM
